These results are taken from ChEMBL document CHEMBL4428115, “Molecular docking studies, biological and toxicity evaluation of dihydroisoquinoline derivatives as potential anticancer agents” (Bioorg Med Chem, 2016).

Activity calls are given as the source filed them. The rule behind the calls is not given here.

One data set has as its system MV4-11. Kind of data set: Antiproliferative activity against human MV411 cells. The data set is classed as functional, cell-based.
A short description of data set [1]: Selectivity index, ratio of IC50 for mouse BALB/3T3 cells to IC50 for human HCV29T cells. The data set is classed as toxicity. The conditions noted are these: BALB/3T3 cells versus HCV29T cells, read-out: Ratio IC50.
A short description of data set [2]: Selectivity index, ratio of IC50 for mouse BALB/3T3 cells to IC50 for human A549 cells.
Data set [3] deals with HL-60. The data set is described as follows: Cell cycle arrest in human HL60 cells assessed as accumulation at G0/G1 phase at 1 to 3 ug/ml after 72 hrs by propidium iodide staining based flow cytometry. The data set is classed as functional. In outline: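 HL-60 seeded at 2 × 10^5 cells/mL 24 h before treatment, exposed 72 h to 1 or 3 µg/mL, with DMSO solvent and cisplatin controls. Cells fixed in 70% ethanol at −20°C, treated with RNase 8 µg/mL at 37°C for 1 h, stained 30 min with PI 50 µg/mL at 4°C. DNA content by flow cytometry; three independent experiments, mean ± SD.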

Data set [4] relates to HL-60. Kind of data set: Decrease in mitochondrial membrane potential in human HL60 cells at 3 ug/ml after 24 hrs using JC-1 staining based flow cytometry relative to control. The data set is classed as functional, cell-based. Put shortly:
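HL-60 treated 24 h at 3 µg/mL alongside DMSO control; […] for 24 h served as the low-potential control. Cells stained with JC-1 at 10 µg/mL final for 30 min at 37°C in the dark, washed, and analysed by flow cytometry (red aggregates vs green monomers). Three independent experiments, mean ± SD.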

The nature of data set [5]: Acute toxicity in Wistar rat assessed as mortaliity topically applied to shaved dorsal skin as single dose for 24 hrs measured for 14 days. The conditions noted are these: in vivo, topical or ocular. Put shortly:
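Wistar rats, 5 males and 5 females; single 2000 mg/kg bw dermal application to shaved dorsal skin (about 41 cm2 per male, 31 cm2 per female) for 24 h. General and detailed clinical observations daily over a 14-day observation period, then animals euthanized; treated skin examined for pathological changes.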

Data set [6] can be described thus: Acute toxicity in Balbc/cmdb mouse assessed as clinical signs at 300 mg/kg, po administered as single dose in first stage of experiment measured immediately post dose. The data set is classed as organism-based. The conditions noted are these: in vivo. Put shortly:
(§1)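 Acute toxic class method per OECD Guideline 423 / EU Method B.1 tris, run in three stages of three female Balbc/cmdb mice each. Fasted about 3 h, then given a single dose by metal stomach tube in DMSO at 0.5 mL/100 g bw. Stage doses were 300, 2000, then 2000 mg/kg bw. General and detailed clinical observations daily for 14 days; body weights recorded.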

Data set [7] in a line: Acute toxicity in Balbc/cmdb mouse assessed as clinical signs at 300 mg/kg, po administered as single dose in first stage of experiment measured for 14 days. The format is organism-based. The note with it: in vivo, 336 h. In outline:
as §1

Data set [8] in a line: Acute toxicity in Balbc/cmdb mouse assessed as clinical signs at 2000 mg/kg, po administered as single dose in third stage of experiment measured immediately post dose. The data set is classed as organism-based. The note with it: in vivo. In outline: as §1

One may read the IC50 as the concentration needed to halve the response being measured. Lower therefore signals greater potency in that assay. A word on the LD50: it is the dose expected to kill half of the subjects tested. `CCOC(=O)C1(C(=O)OCC)Cc2cc(OCc3ccccc3)cc(OCc3ccccc3)c2C=N1` came in with an IC50 with MV4-11 of 64.4 µM. The selectivity ratio in data set [1] stood at 4.1. Further, in [2], the “Ratio IC50” value is recorded as 2.7. Besides, the result in the data set on HL-60 [3] and in the data set with HL-60 [4] was Active. In addition, in data set [5], the LD50 at 14 days was above 2000 mg/kg. Further, the Activity entry in data set [6] is recorded as “Toxic”; in data set [7] it was “Non-Toxic”; in data set [8] it was “Toxic”.
